Source: ChEMBL document CHEMBL4613248, “Twelfth-Position Deuteration of Nevirapine Reduces 12-Hydroxy-Nevirapine Formation and Nevirapine-Induced Hepatocyte Death” (J Med Chem, 2020)

Assays:
[1] = target: T1, Cytochrome P450 2C8 (Homo sapiens, UniProt P10632); test: Drug metabolism assessed as human CYP2C8-mediated formation of 12-OHNVP at 10 uM […] by uHPLC-MS analysis; assay type: ADME; conditions: recombinant enzyme
T1 sequence (P10632 whole entry): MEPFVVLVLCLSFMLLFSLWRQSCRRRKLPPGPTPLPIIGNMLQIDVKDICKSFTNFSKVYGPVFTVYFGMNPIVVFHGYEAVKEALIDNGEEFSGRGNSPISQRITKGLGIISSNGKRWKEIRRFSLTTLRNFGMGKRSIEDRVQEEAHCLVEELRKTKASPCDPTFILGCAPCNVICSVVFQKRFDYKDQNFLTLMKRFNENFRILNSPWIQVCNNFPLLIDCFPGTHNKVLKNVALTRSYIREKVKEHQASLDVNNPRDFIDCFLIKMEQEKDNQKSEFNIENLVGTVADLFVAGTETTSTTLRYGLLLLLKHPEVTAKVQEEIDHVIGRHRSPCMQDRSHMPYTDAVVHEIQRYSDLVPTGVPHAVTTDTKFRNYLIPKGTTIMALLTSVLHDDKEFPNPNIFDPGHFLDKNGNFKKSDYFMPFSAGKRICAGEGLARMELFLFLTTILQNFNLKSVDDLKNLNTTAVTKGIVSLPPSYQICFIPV
In short: (§1)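 Insect-cell microsomes with single cDNA-expressed human P450 (100 nM) in 0.1 M potassium phosphate; 10 μM substrate prewarmed 5 min at 37 °C with NADPH-regenerating system, reaction started by adding microsomes; 30 min at 37 °C, 0.1% DMSO. Stopped, dried, reconstituted in methanol; triple-quadrupole SRM (12-OH 283.1→223.0, 2-OH 283.1→160.9, 3-OH 283.1→241.9), peak height; three replicates, mean ± SD.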

[2] = system: Hepatocyte; test: Induction of change in EXOSC1 protein expression in human primary hepatocytes at 10 uM incubated for 48 hrs by relative-quantitation label-free proteomics analysis relative to NVP; assay type: cell-based
In short: (§2)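 Cryoplateable pooled human hepatocytes (10 mixed-sex donors per pool; three pools), adhered overnight, then given fresh medium containing compound (10 μM), NVP (10 μM) or vehicle (0.1% DMSO) for 48 h. Lysate reduced (DTT) and alkylated (iodoacetamide), acetone-precipitated and digested with trypsin. Label-free Top10 nanoLC-MS with precursor ion area quantitation; unpaired t test P values, Cohen's d effect size.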

[3] = system: Hepatocyte; test: Induction of change in SHMT2 protein expression in human primary hepatocytes at 10 uM incubated for 48 hrs by relative-quantitation label-free proteomics analysis relative to NVP; assay type: cell-based; in short: as §2
[4] = system: Hepatocyte; test: Induction of change in TM9SF1 protein expression in human primary hepatocytes at 10 uM incubated for 48 hrs by relative-quantitation label-free proteomics analysis relative to NVP; assay type: cell-based; in short: as §2
[5] = system: Hepatocyte; test: Induction of change in FUBP3 protein expression in human primary hepatocytes at 10 uM incubated for 48 hrs by relative-quantitation label-free proteomics analysis relative to NVP; assay type: cell-based; in short: as §2
[6] = target: T2, Cytochrome P450 2A6 (Homo sapiens, UniProt P11509); test: Drug metabolism assessed as human CYP2A6-mediated formation of 12-OHNVP at 10 uM pre-incubated for 30 mins followed by addition of NADPH regenerating reagents by uHPLC-MS analysis; assay type: ADME; conditions: recombinant enzyme; in short: as §1
T2 sequence (P11509 whole entry): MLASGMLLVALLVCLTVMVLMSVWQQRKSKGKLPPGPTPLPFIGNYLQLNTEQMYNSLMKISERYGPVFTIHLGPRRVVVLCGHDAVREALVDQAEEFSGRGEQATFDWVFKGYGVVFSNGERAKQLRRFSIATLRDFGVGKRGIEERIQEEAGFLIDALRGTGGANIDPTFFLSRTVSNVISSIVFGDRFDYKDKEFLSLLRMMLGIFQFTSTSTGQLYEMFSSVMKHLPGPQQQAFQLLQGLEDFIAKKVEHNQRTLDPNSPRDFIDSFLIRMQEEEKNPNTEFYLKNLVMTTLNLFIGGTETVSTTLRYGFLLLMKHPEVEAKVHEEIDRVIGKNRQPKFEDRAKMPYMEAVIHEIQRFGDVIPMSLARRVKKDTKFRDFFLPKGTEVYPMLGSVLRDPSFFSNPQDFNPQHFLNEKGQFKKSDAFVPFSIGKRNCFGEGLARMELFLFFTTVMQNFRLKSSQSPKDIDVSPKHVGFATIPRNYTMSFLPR

[7] = system: Hepatocyte; test: Induction of change in CYB5A protein expression in human primary hepatocytes at 10 uM incubated for 48 hrs by relative-quantitation label-free proteomics analysis relative to NVP; assay type: cell-based; in short: as §2
[8] = system: Hepatocyte; test: Induction of change in Sirt5 protein expression in C57BL/6J mouse primary hepatocytes at 400 uM incubated for 8 hrs by relative-quantitation label-free proteomics analysis relative to NVP; assay type: cell-based
In short: as §2, with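 “Fresh primary” for “Cryoplateable pooled human”, “from male C57BL/6J mice aged 8–13 weeks,” for “(10 mixed-sex donors per pool; three pools),”, “(400” for “(10”, “(0.2%” for “(0.1%”, “8” for “48”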

[9] = system: Hepatocyte; test: Induction of change in CARS2 protein expression in human primary hepatocytes at 10 uM incubated for 48 hrs by relative-quantitation label-free proteomics analysis relative to NVP; assay type: cell-based; in short: as §2
[10] = system: Cytochrome P450; test: Drug metabolism in human primary hepatocytes assessed as Cytochrome P450-mediated formation of 3-OHNVP at 10 uM incubated for 24 to 48 hrs by uHPLC-MS analysis; assay type: ADME, cell-based
In short: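 Cryoplateable pooled human hepatocytes (10 mixed-sex donors per pool, three lots), adhered overnight, then 10 μM substrate or vehicle (0.1% DMSO) for 24 or 48 h in InVitroGRO CP medium. Medium extracted with 50% acetonitrile, dried, reconstituted in methanol; uHPLC-Orbitrap MS/MS for monooxygenated metabolites, high-resolution MS for O-glucuronide.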

[11] = system: Hepatocyte; test: Induction of change in TMED9 protein expression in human primary hepatocytes at 10 uM incubated for 48 hrs by relative-quantitation label-free proteomics analysis relative to NVP; assay type: cell-based; in short: as §2
[12] = target: Cytochrome P450 2D6 (Homo sapiens, UniProt P10635); test: Drug metabolism assessed as human CYP2D6-mediated formation of 12-OHNVP at 10 uM pre-incubated for 30 mins followed by addition of NADPH regenerating reagents by uHPLC-MS analysis; assay type: ADME; conditions: recombinant enzyme; in short: as §1
[13] = system: Hepatocyte; test: Induction of change in Acy3 protein expression in C57BL/6J mouse primary hepatocytes at 400 uM incubated for 8 hrs by relative-quantitation label-free proteomics analysis relative to NVP; assay type: cell-based
In short: as §2, with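 “Fresh primary” for “Cryoplateable pooled human”, “from male C57BL/6J mice aged 8–13 weeks,” for “(10 mixed-sex donors per pool; three pools),”, “(400” for “(10”, “(0.2%” for “(0.1%”, “8” for “48”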

[14] = system: Hepatocyte; test: Induction of change in 5-Mar protein expression in C57BL/6J mouse primary hepatocytes at 400 uM incubated for 8 hrs by relative-quantitation label-free proteomics analysis relative to NVP; assay type: cell-based
In short: as §2, with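 “Fresh primary” for “Cryoplateable pooled human”, “from male C57BL/6J mice aged 8–13 weeks,” for “(10 mixed-sex donors per pool; three pools),”, “(400” for “(10”, “(0.2%” for “(0.1%”, “8” for “48”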

Sequence of Cytochrome P450 2D6 (P10635 whole entry): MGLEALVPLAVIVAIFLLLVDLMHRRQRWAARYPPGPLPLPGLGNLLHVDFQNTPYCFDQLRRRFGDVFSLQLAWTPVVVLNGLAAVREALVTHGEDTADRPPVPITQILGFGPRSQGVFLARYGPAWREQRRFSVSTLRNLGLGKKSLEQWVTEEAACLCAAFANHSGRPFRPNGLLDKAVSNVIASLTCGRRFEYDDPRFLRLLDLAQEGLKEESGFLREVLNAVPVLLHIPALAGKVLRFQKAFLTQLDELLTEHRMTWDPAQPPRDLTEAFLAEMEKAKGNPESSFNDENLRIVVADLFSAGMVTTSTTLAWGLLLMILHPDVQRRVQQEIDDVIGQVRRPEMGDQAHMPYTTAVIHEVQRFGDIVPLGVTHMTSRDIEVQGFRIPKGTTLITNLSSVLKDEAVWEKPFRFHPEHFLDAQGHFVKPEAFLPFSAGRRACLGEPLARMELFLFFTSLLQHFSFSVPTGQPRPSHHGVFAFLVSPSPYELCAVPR

[2H]C([2H])([2H])c1ccnc2c1NC(=O)c1cccnc1N2C1CC1
Drug metabolism [1]: Metabolite_Detected
fold change (FC) [2]: -2.73
fold change (FC) [3]: -1.28
fold change (FC) [4]: -1.86
fold change (FC) [5]: -1.47
Drug metabolism [6]: Metabolite_Detected
fold change (FC) [7]: -1.5
fold change (FC) [8]: 1.56
fold change (FC) [9]: 1.85
Drug metabolism [10]: Metabolite_Detected
fold change (FC) [11]: -1.93
Drug metabolism [12]: Metabolite_Detected
fold change (FC) [13]: 1.6
fold change (FC) [14]: -2.14
